Laboratory results taken from ChEMBL document CHEMBL5104102, “Discovery of FtsZ inhibitors by virtual screening as antibacterial agents and study of the inhibition mechanism” (RSC Med Chem, 2022).
Values after ≈ are worked out from the molar mass of the structure shown. Active and inactive are the calls of the source. The rule behind the calls is not given here.

What was measured:
[1] = system: Bacillus subtilis; assay: Antibacterial activity against Bacillus subtilis 168 assessed as inhibition of bacterial growth incubated for 18 hrs by CLSI protocol based two-fold serial dilution assay; type: functional
Summary of the method: (§1)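 B. subtilis 168 or E. coli ATCC 25922 was grown in MHB and tested by CLSI-based broth microdilution. An overnight culture (37 °C, 250 rpm) was diluted tenfold, grown 2 h, and set to 5 × 10^6 CFU mL−1 by A600. Cells were added to two-fold serial compound dilutions (1% DMSO) and incubated 18 h at 37 °C. Read-out was A600, in duplicate. MIC was the lowest concentration giving A600 < 0.1.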

[2] = system: Staphylococcus aureus; assay: Antibacterial activity against Staphylococcus aureus 29213 assessed as inhibition of bacterial growth incubated for 18 hrs by CLSI protocol based two fold serial dilution method; type: functional
Summary of the method: as §1, with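 “S. aureus” for “B. subtilis 168 or E. coli”, “29213” for “25922”, “CAMHB” for “MHB”, “mL−1.” for “mL−1 by A600.”, “with” for “giving”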

[3] = system: Escherichia coli; assay: Antibacterial activity against Escherichia coli 25922 assessed as inhibition of bacterial growth incubated for 18 hrs by CLSI protocol based two fold serial dilution method; type: functional; summary of the method: as §1
[4] = system: Staphylococcus aureus; assay: Antibacterial activity against methicillin-resistant Staphylococcus aureus BAA 41 assessed as inhibition of bacterial growth incubated for 18 hrs by CLSI protocol based two fold serial dilution method; type: functional
Summary of the method: (§2)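 CAMHB culture grown overnight at 37 °C with shaking at 250 rpm, diluted 10-fold, and grown 2 h. Inoculum set to 5 × 10^6 CFU mL−1 by A600. Compounds in DMSO were serially diluted two-fold, with 1% DMSO per well. Read at A600 after 18 h at 37 °C. MIC is the lowest concentration giving A600 < 0.1. Run in duplicate.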

[5] = system: Staphylococcus aureus; assay: Antibacterial activity against methicillin-resistant Staphylococcus aureus BAA 44 assessed as inhibition of bacterial growth incubated for 18 hrs by CLSI protocol based two fold serial dilution method; type: functional; summary of the method: as §2
[6] = system: Staphylococcus aureus; assay: Antibacterial activity against methicillin-resistant Staphylococcus aureus ATCC 43300 assessed as inhibition of bacterial growth incubated for 18 hrs by CLSI protocol based two fold serial dilution method; type: functional; summary of the method: as §2
[7] = system: Staphylococcus aureus; assay: Antibacterial activity against methicillin-resistant Staphylococcus aureus ATCC 33591 assessed as inhibition of bacterial growth incubated for 18 hrs by CLSI protocol based two fold serial dilution method; type: functional; summary of the method: as §2
[8] = system: Staphylococcus aureus; assay: Antibacterial activity against methicillin-resistant Staphylococcus aureus ATCC 33592 assessed as inhibition of bacterial growth incubated for 18 hrs by CLSI protocol based two fold serial dilution method; type: functional; summary of the method: as §2
[9] = system: Staphylococcus aureus; assay: Antibacterial activity against methicillin-resistant Staphylococcus aureus BAA 1720 assessed as inhibition of bacterial growth incubated for 18 hrs by CLSI protocol based two fold serial dilution method; type: functional; summary of the method: as §2
[10] = system: Escherichia coli; assay: Synergistic antibacterial activity against Escherichia coli 25922 assessed as inhibition of bacterial growth incubated for 18 hrs in presence of PMBN by checkerboard assay; type: functional
Summary of the method: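 E. coli ATCC 25922 was tested in MHB by the broth microdilution format with two-fold serial compound dilutions. Polymyxin B nonapeptide was added to each well at 20 μg mL−1 final before adding bacteria at 5 × 10^5 CFU mL−1. Growth was read by A600.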

[11] = system: Staphylococcus aureus; assay: Synergistic antibacterial activity against methicillin-resistant Staphylococcus aureus BAA 41 assessed as inhibition of bacterial growth incubated for 18 hrs in presence of methicillin by checkerboard assay; type: functional
Summary of the method: (§3)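 Checkerboard: test compound serially diluted two-fold across the plate and methicillin serially diluted down it. Bacteria added at 5 × 10^5 CFU mL−1. Incubated at 37 °C for 16–24 h, then growth read at A600. Untreated-cell columns included. FICI calculated from the combination MICs.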

[12] = system: Staphylococcus aureus; assay: Synergistic antibacterial activity against methicillin-resistant Staphylococcus aureus BAA 41 assessed as FICI incubated for 18 hrs in presence of methicillin by checkerboard assay; type: functional; summary of the method: as §3
[13] = system: Bacillus subtilis; assay: Antibacterial activity against Bacillus subtilis 168 assessed as cell elongation at 0.5 ug/ml incubated for 4 hrs by phase-contrast microscopy; type: functional; settings: dose 0.5 µg/ml
Summary of the method: (§4)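 B. subtilis 168 overnight culture was diluted tenfold into fresh medium and grown 2 h. It was then adjusted to A600 = 0.01, given compound, and incubated 4 h at 37 °C; 1% (v/v) DMSO was the control. Cells were harvested, resuspended in LB, mounted on 1.2% agarose pads and imaged by phase contrast. Lengths of 100 cells per condition were measured to give length distributions and averages.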

[14] = system: Bacillus subtilis; assay: Antibacterial activity against Bacillus subtilis 168 assessed as cell length at 0.5 ug/ml incubated for 4 hrs by phase-contrast microscopy; type: functional; settings: dose 0.5 µg/ml; summary of the method: as §4
[15] = target: T1, Cell division protein FtsZ (Bacillus subtilis (strain 168)) (UniProt P17865); assay: Inhibition of GFP-tagged FtsZ in Bacillus subtilis 168 assessed as inhibition of z-ring formation at 0.125 ug/ml incubated for 4 hrs by FM 5-96 dye based super-resolution microscopy; settings: dose 0.125 µg/ml
T1 sequence (whole entry): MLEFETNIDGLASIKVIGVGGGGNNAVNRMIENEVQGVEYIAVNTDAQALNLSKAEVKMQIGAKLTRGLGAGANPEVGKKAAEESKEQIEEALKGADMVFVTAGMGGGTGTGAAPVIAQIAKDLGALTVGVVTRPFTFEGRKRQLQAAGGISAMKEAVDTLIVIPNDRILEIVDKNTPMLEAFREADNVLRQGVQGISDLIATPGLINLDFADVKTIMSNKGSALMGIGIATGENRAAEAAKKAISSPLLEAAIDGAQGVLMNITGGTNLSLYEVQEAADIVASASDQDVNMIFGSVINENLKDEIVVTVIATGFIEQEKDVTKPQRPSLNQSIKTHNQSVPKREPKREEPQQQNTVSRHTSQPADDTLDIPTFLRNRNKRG
Summary of the method: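 B. subtilis 168 carried an IPTG-inducible FtsZ-GFP plasmid and was grown overnight at 37 °C in LB with 30 μg mL−1 chloramphenicol. It was back-diluted to A600 = 0.01, induced with 40 μM IPTG, and treated with compound for 4 h at 37 °C with shaking. Cells were pelleted, resuspended in PBS and mounted on agarose pads. Membranes were stained with FM 5-96, and FtsZ-GFP localization was imaged by super-resolution microscopy (N-SIM).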

[16] = system: Staphylococcus aureus; assay: Bactericidal activity against methicillin-resistant Staphylococcus aureus BAA 41 assessed as inhibition of bacterial growth at 1 ug/ml incubated for 24 hrs by time-kill assay; type: functional, organism-based; settings: dose 1.0 µg/ml
Summary of the method: (§5)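 Time-kill: 3 mL culture at 5 × 10^5 CFU mL−1 exposed to compound at several concentrations or to 1% DMSO control at 37 °C with shaking at 250 rpm, over 24 h. 100 μL samples taken at intervals, diluted as needed, and spread on agar. Colonies counted after 24 h at 37 °C.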

[17] = system: Staphylococcus aureus; assay: Bactericidal activity against methicillin-resistant Staphylococcus aureus BAA 41 assessed as inhibition of bacterial growth at 2 ug/ml incubated for 24 hrs by time-kill assay; type: functional, organism-based; settings: dose 2.0 µg/ml; summary of the method: as §5
[18] = system: Staphylococcus aureus; assay: Bactericidal activity against methicillin-resistant Staphylococcus aureus BAA 41 assessed as inhibition of bacterial growth at 4 ug/ml incubated for 24 hrs by time-kill assay; type: functional; settings: dose 4 µg/ml; summary of the method: as §5
[19] = system: Staphylococcus aureus; assay: Bactericidal activity against methicillin-resistant Staphylococcus aureus BAA 41 assessed as inhibition of bacterial growth at 8 ug/ml incubated for 24 hrs by time-kill assay; type: functional; settings: dose 8 µg/ml; summary of the method: as §5
[20] = system: Staphylococcus aureus; assay: Bactericidal activity against methicillin-resistant Staphylococcus aureus BAA 41 assessed as inhibition of bacterial growth incubated for 24 hrs by time-kill assay; type: functional; summary of the method: as §5
[21] = Ratio of MBC for bactericidal activity against methicillin-resistant Staphylococcus aureus BAA 41 to MIC for antibacterial activity against methicillin-resistant Staphylococcus aureus BAA 41; type: functional
Summary of the method: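 MBC: culture at 5 × 10^5 CFU mL−1 incubated overnight at 37 °C with shaking and compound or 1% DMSO, then diluted ≥10-fold and plated on TSA for 24 h at 37 °C. MBC is the lowest concentration giving ≥99.9% reduction of the initial count. MBC is divided by the broth-dilution MIC (A600 < 0.1 after 18 h).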

[22] = target: T2, Cell division protein FtsZ (Staphylococcus aureus) (UniProt P0A031); assay: Inhibition of Staphylococcus aureus FtsZ polymerization assessed as increase in GTPase activity at 1 ug/ml incubated for 40 mins in presence of GTP by malachite green phosphate assay; settings: dose 1.0 µg/ml
T2 sequence (whole entry): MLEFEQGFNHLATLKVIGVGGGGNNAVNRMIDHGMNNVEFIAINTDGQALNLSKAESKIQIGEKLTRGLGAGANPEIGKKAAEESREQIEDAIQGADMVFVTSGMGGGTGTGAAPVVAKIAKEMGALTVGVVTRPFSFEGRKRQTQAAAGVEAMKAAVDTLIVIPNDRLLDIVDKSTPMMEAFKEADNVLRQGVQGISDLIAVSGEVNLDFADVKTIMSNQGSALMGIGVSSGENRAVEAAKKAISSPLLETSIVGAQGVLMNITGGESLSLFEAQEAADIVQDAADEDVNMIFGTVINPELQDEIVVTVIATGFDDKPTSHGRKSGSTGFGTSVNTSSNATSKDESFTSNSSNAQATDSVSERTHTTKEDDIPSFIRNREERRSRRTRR
Summary of the method: (§6)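 Purified S. aureus FtsZ (3 μM) was preincubated with serially diluted compound in 50 mM MOPS pH 6.5 for 30 min at room temperature; 1% DMSO served as control. MgCl2 (5 mM) and KCl (200 mM) were added, and the reaction was started with 250 μM GTP for 10 min at 37 °C. Malachite green reagent was then developed 30 min at 37 °C, and released phosphate was read at A600.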

[23] = target: T2, Cell division protein FtsZ (Staphylococcus aureus); assay: Inhibition of Staphylococcus aureus FtsZ polymerization assessed as increase in GTPase activity at 5 to 20 ug/ml incubated for 40 mins in presence of GTP by malachite green phosphate assay; settings: dose 5-20 µg/ml, DDE = dose-dependent effect; summary of the method: as §6

SMILES	MIC [1] [µg/mL]	MIC [2] [µg/mL]	MIC [3] [µg/mL]	MIC [4] [µg/mL]	MIC [5] [µg/mL]	MIC [6] [µg/mL]	MIC [7] [µg/mL]	MIC [8] [µg/mL]	MIC [9] [µg/mL]	MIC [10] [µg/mL]	MIC [11] [µg/mL]	fractional inhibitory concentration index (FICI) [12]	further results
CCOC(=O)C(CCc1ccccc1)NC(C)C(=O)N1Cc2ccccc2CC1C(=O)O.Cl (stereo not given)	> 128	> 128	> 128										
CCc1cncnc1N1CCN(Cc2nc3cc(C(F)(F)F)ccc3[nH]2)CC1	128 (≈ 328 µM)	128 (≈ 328 µM)	> 128	64 (≈ 164 µM)	64 (≈ 164 µM)	32 (≈ 82 µM)	64 (≈ 164 µM)	64 (≈ 164 µM)	64 (≈ 164 µM)	64	128	>1	
CC1(C)CC(=O)c2c(C(F)(F)F)nn(-c3ccc(C(N)=O)c(N[C@H]4CC[C@H](OC(=O)CN)CC4)c3)c2C1 [SNX 5422]	> 128	> 128	> 128										
CN(C)C(=O)[C@H](O)[C@H](Cc1ccccc1)NC(=O)c1cc2cc(Cl)ccc2[nH]1	16 (≈ 40 µM)	> 128	> 128	> 128	> 128	32 (≈ 80 µM)	> 128	> 128	> 128				
NC(=O)c1c(F)ccc(OCc2nc3cc(Cl)cnc3s2)c1F	0.5 (≈ 1.41 µM)	0.5 (≈ 1.41 µM)	> 128	0.5 (≈ 1.41 µM)	1 (≈ 2.81 µM)	1 (≈ 2.81 µM)	1 (≈ 2.81 µM)	2 (≈ 5.62 µM)	1 (≈ 2.81 µM)	32	0.5	0.52	Activity [13]: 33%; Activity [14]: 135.8 um; inhibition [15]: Active; Activity [16]: Active; Activity [17]: Active; Activity [18]: 0 log10CFU/ml; Activity [19]: 0 log10CFU/ml; MBC [20]: 2 µg/mL (≈ 5.62 µM); Ratio [21]: 2; inhibition [22]: 105%; inhibition [23]: Dde
